# From ChEMBL document CHEMBL1949650, “Design, synthesis, computational and biological evaluation of some new hydrazino derivatives of DHA and pyranopyrazoles” (2012)
# Activity calls are given as the source filed them. The calls are words filed in the database; no cut-off is given here.
# Key:
# Rattus norvegicus [1] = experiment: Antiinflammatory activity in rat assessed as inhibition of carrageenan-induced paw oedema at 50 mg/kg after 2 hrs by plethysmography relative to control; assay type: functional
# How it was run: (§1)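 0.1 ml of 1% carrageenan was injected subplantar into the right hind paw. Paw volume was measured plethysmographically immediately and at 1, 2, 3 and 4 h; oedema is the volume difference. Test compounds were dosed at 50 mg/kg b.w., with diclofenac sodium 50 mg/kg as reference. Percent inhibition was calculated against the saline control group. N = 5, mean ± SEM, ANOVA.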
# Rattus norvegicus [2] = experiment: Antiinflammatory activity in rat assessed as inhibition of carrageenan-induced paw oedema at 50 mg/kg after 3 hrs by plethysmography relative to control; assay type: functional; how it was run: as §1
# Rattus norvegicus [3] = experiment: Antiinflammatory activity in rat assessed as inhibition of carrageenan-induced paw oedema at 50 mg/kg after 4 hrs by plethysmography relative to controlchallenge by plethysmography; assay type: functional; how it was run: as §1
# Mus musculus [4] = experiment: Analgesic activity in Swiss albino mouse assessed as inhibition of acetic acid-induced writhing at 50 mg/kg, po administered 30 mins prior acetic acid-induction measured after 2 hrs by tail immersion method; assay type: functional, organism-based; design: dose 50 mg/kg
# Mus musculus [5] = experiment: Analgesic activity in Swiss albino mouse assessed as protection against acetic acid-induced wriths at 50 mg/kg, po administered 30 mins prior acetic acid challenge measured for 10 mins; assay type: functional
# How it was run: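 Adult Swiss albino mice (20-25 g) were used, with N = 5 per group. Wriths were counted for 10 min, starting 5 min after acetic acid injection, on day 1 as each mouse's control. Next day, 50 mg/kg was given orally 30 min before acetic acid. Diclofenac sodium was the standard. Protection = […] × 100 from group means. Analysis: mean ± SEM, one-way ANOVA, Tukey-Kramer.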
# Rattus norvegicus [6] = experiment: Antiinflammatory activity in rat assessed as inhibition of carrageenan-induced paw oedema at 50 mg/kg after 1 hr by plethysmography relative to control; assay type: functional; how it was run: as §1
# Mus musculus [7] = experiment: Analgesic activity in Swiss albino mouse assessed as inhibition of acetic acid-induced writhing at 50 mg/kg, po administered 30 mins prior acetic acid-induction measured after 1 to 2 hrs by tail immersion method; assay type: functional, organism-based; design: dose 50 mg/kg
# Mus musculus [8] = experiment: Analgesic activity in Swiss albino mouse assessed as inhibition of acetic acid-induced writhing at 50 mg/kg, po administered 30 mins prior acetic acid-induction measured after 1 hr by tail immersion method; assay type: functional, organism-based; design: dose 50 mg/kg
SMILES,inhibition in vivo at 50 mg/kg (Rattus norvegicus [1]) [%],inhibition in vivo at 50 mg/kg (Rattus norvegicus [2]) [%],inhibition in vivo at 50 mg/kg (Rattus norvegicus [3]) [%],Activity (Mus musculus [4]),inhibition in vivo at 50 mg/kg (Mus musculus [5]) [%],inhibition in vivo at 50 mg/kg (Rattus norvegicus [6]) [%],Activity (Mus musculus [7]),Activity (Mus musculus [8])
Cc1ccc(-n2nc3cc(C)oc(=O)c3c2C)cc1,58.4,54,41.7,Active,69.4,63.3,–,–
CC(=O)c1c(NNc2ccc(Br)cc2)cc(C)oc1=O,47.2,40.4,18.6,–,53.1,46.8,–,–
Cc1cc2nn(-c3ccc(Br)cc3)c(C)c2c(=O)o1,50.6,49.5,38.2,–,44.9,59.5,Active,–
Cc1cc2nn(-c3nc(-c4ccccc4)cs3)c(C)c2c(=O)o1,59.5,62.6,52.9,–,70.2,67.1,Active,–
CC(=O)c1c(NNc2cc(C)c3ccccc3n2)cc(C)oc1=O,55,55.6,51,Active,75,51.9,Active,Active
CC(=O)c1c(NNc2nc3ccccc3s2)cc(C)oc1=O,58.4,54.5,49,–,65.3,64.6,Active,Active
Cc1cc2nn(-c3ccccc3)c(C)c2c(=O)o1,55,52.5,43.1,–,50.2,57,Active,Active
COc1ccc(NNc2cc(C)oc(=O)c2C(C)=O)cc1,49.4,44.4,24.5,–,59.2,50,–,–
CC(=O)c1c(NNc2ccccc2)cc(C)oc1=O,57.3,55.6,52,–,49.8,59.5,–,Active
COc1ccc(-n2nc3cc(C)oc(=O)c3c2C)cc1,53.9,57.6,42.2,–,75.9,64.6,–,–
O=C(O)Cc1ccccc1Nc1c(Cl)cccc1Cl [DICLOFENAC SODIUM],67.4,69.7,66.7,–,77.5,70.9,–,–
CC(=O)c1c(NNc2ccc([N+](=O)[O-])cc2)cc(C)oc1=O,55,45.5,44.1,–,47.3,53.2,–,–
Cc1cc2nn(-c3ccc(Cl)cc3)c(C)c2c(=O)o1,59.5,56.6,38.2,–,65.3,58.2,–,–
CC(=O)c1c(NNc2ccc(C)cc2)cc(C)oc1=O,53.4,59.6,50,–,70.2,60.1,–,Active
CC(=O)c1c(NNc2nc(C)cc(C)n2)cc(C)oc1=O,61.8,55.6,42.2,–,64.9,59.5,–,Active
CC(=O)c1c(NNc2nc(-c3ccccc3)cs2)cc(C)oc1=O,48.3,45.5,23.5,Active,51.4,51.9,–,–
CC(=O)c1c(NNc2ccc(Cl)cc2)cc(C)oc1=O,57.3,58.6,28.4,–,75.1,54.4,–,–
